In brackets after ≈: the same amount, converted by molar mass.

The target in test [1] is T1, Enoyl-[acyl-carrier-protein] reductase [NADH] (Mycobacterium tuberculosis) (UniProt P9WGR1).
T1 sequence (whole entry): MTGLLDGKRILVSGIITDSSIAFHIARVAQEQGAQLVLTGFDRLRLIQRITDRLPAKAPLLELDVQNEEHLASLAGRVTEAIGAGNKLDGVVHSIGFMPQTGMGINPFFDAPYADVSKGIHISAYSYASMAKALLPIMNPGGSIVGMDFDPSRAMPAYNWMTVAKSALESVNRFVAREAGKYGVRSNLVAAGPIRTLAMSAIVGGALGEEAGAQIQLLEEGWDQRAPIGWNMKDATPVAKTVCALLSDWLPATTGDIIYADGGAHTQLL
In words: Inhibition of Mycobacterium tuberculosis InhA using 2-trans-decenoyl-CoA as substrate at 30 uM after 5 mins by spectrophotometry. Summed up: (§1)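 Recombinant M. tuberculosis InhA expressed in E. coli (70 nM) was pre-incubated with NADH and compound in 30 mM PIPES, 150 mM NaCl, pH 6.8, 25 °C, with 0.5% final DMSO. Substrate was 2-trans-decenoyl-CoA. Activity was followed as the decrease in A340; initial rates gave % inhibition versus control. Run in triplicate.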

The test system of test [2] is Mycobacterium tuberculosis. The test can be described thus: Antimycobacterial activity Mycobacterium tuberculosis H37Rv after 6 days by MTT colorimetric assay. It is filed as functional, organism-based. As to conditions: 144 h.
For test [3], the target named is T1, Enoyl-[acyl-carrier-protein] reductase [NADH] (Mycobacterium tuberculosis). In words: Inhibition of Mycobacterium tuberculosis InhA using 2-trans-decenoyl-CoA as substrate at 100 uM after 5 mins by spectrophotometry. The gist of the method:
as §1

In the case of `CCCCCCCCCCCCOC1(c2ccccc2)NC(=O)c2cnccc21` (racemic), the inhibition in test [1] worked out at 20%. In test [2], half-maximal inhibition (IC50) required 9.5 µM and the lowest concentration to inhibit growth (MIC) was 25 µM (≈ 9.86 µg/mL).
Compound `CCCCCCCCCCCCCCCCCCOc1cccc(C2(O)NC(=O)c3cnccc32)c1` (racemic) had an inhibition in test [3] of 67%. The inhibition in test [1] was found to be 28%. In test [2], the concentration for half-maximal inhibition (IC50) is 12 µM and the MIC came out at 25 µM (≈ 12.4 µg/mL).
`CCCCCCCCCCCCNc1cccc(C2(O)NC(=O)c3cnccc32)c1` (racemic): the inhibition in test [3] turned out to be 9%; in test [1] it was 1%. The MIC in test [2] was greater than 100 µM.
Regarding `CCCCCCCCCCCCSc1cccc(C2(O)NC(=O)c3cnccc32)c1` (racemic), the inhibition in test [3] was 66%; in test [1], 15%. For the same compound, in test [2], the IC50 is 6.5 µM. Also, the minimal inhibitory concentration (MIC) in test [2] turned out to be 12.5 µM (≈ 5.33 µg/mL).
Take `CCCCCCCCCCCCOc1ccc(C2(O)NC(=O)c3cnccc32)cc1` (racemic): the inhibition came to 16% in test [3] and 1% in test [1]. Besides, the MIC in test [2] was greater than 100 µM.
`CCCCCCCCCCCCCCC1(O)NC(=O)c2cnccc21` (racemic) gave an inhibition in test [3] of 10%. Besides, the MIC in test [2] is greater than 100 µM.
For the compound `CCCCCCCCCCCCN1C(=O)c2cnccc2C1(O)c1ccccc1` (racemic), in test [3], the inhibition was found to be 13%. In test [1], the inhibition turned out to be 0%. Besides, in test [2], the half-inhibitory concentration (IC50) amounted to 4.5 µM and the lowest concentration to inhibit growth (MIC) was 12.5 µM (≈ 4.93 µg/mL).
In test [2], `CCCCCCCCCCCCc1cccc(C2(O)NC(=O)c3cnccc32)c1` (racemic) had an IC50 of 7 µM and an MIC of 9.8 µM (≈ 3.87 µg/mL).
As to `CCCCCCCCCCCCOc1ccccc1C1(O)NC(=O)c2cnccc21` (racemic), the inhibition in test [3] and in test [1] was 0% each time. The compound also had an MIC in test [2] greater than 100 µM.
For `CCCCCCCCCCCCOc1cccc(C2(O)NC(=O)c3cnccc32)c1` (racemic), the inhibition was determined as 27% in test [3] and 12% in test [1]. Further, the lowest concentration to inhibit growth in test [2] (MIC) was 156 µM (≈ 64 µg/mL).
Consider `CCCCCCCCOc1cccc(C2(O)NC(=O)c3cnccc32)c1` (racemic), for which the inhibition in test [3] amounted to 12%. This compound also returned a minimum inhibitory concentration (MIC) in test [2] of 250 µM (≈ 88.6 µg/mL).
In test [2], `NNC(=O)c1ccncc1` [ISONIAZID] showed an MIC of 0.6 µM (≈ 0.0823 µg/mL).
The same measure, in the same setting: as for `O=C(O)c1cn(C2CC2)c2cc(N3CCNCC3)c(F)cc2c1=O` [CIPROFLOXACIN], the figure is 2.5 µM (≈ 0.828 µg/mL).
The compound `CCCCCCCCCCCCCCCCCCSc1cccc(C2(O)NC(=O)c3cnccc32)c1` (racemic) yielded an inhibition in test [1] of 26%. In addition, the minimum inhibitory concentration (MIC) in test [2] was greater than 100 µM.
Regarding `CCCCCCCCCCCCOc1cccc(C2(OC)NC(=O)c3cnccc32)c1` (racemic), in test [3], the inhibition is 0%. In test [2], this compound yielded an IC50 of 10 µM and a minimum inhibitory concentration (MIC) of 25 µM (≈ 10.6 µg/mL).

These data come from ChEMBL document CHEMBL1914444, “Chemical synthesis, biological evaluation and structure-activity relationship analysis of azaisoindolinones, a novel class of direct enoyl-ACP reductase inhibitors as potential antimycobacterial agents” (Bioorg Med Chem, 2011).
